Source: PubChem
Rows were chosen to be rich in hits. Some 3.7% of all compounds tested hit in one or more screens of this group.
hERG rescue = hERG (human) protection from proarrhythmic block | 310,000 compounds, 0.51% hits | AID 1511 | activation (rescue from dofetilide block), less the hit threshold, % at 10 µM | CHO-hERG, FluxOR thallium flux, dofetilide IC70 present;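 active = activation above the mean of controls blocked by dofetilide plus 5 SD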;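 note: thallium influx through hERG after potassium depolarization seen as dye fluorescence rise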
KCNK3 block = human KCNK3 channel inhibition, primary screen; O14649; CHO-KCNK3 thallium flux, FluxOR fluorescence; hits give low values; B-score at 10 µM; 340,000 compounds, 0.84% hits;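 active = B-score under library mean minus 4 SD, starting fluorescence ratio at most library mean plus 5 SD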;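 note: more negative B-score means stronger inhibition of thallium flux through KCNK3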
KCNQ1 inh = human KCNQ1 channel inhibition; P51787; CHO-K1 KCNQ1, FluxOR thallium flux fluorescence; hits give high values; B-score at 10 µM; 310,000 compounds, 1.3% hits; AID 2642;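 active = compounds whose thallium flux B-score, printed positive for inhibition, exceeds three library SD while starting fluorescence stays within three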;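 note: channel opened by potassium depolarization with thallium stimulus after 20 min compound exposure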
Kir21 block = blocks the mouse Kir2.1 inward-rectifier potassium channel; HEK293-Kir2.1, FluxOR thallium flux fluorescence; hits give low values; 310,000 compounds, 0.85% hits; P35561; B-score at 10 µM;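 active = fluorescence ratio B-score at or below minus 3 SD of library scores, with starting-brightness B-score within 2 SD, cut at about -4.2 in these data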;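 note: channel flux triggered by added potassium and thallium sulfate stimulus; B-score of peak minus minimum fluorescence over baseline after thallium stimulus; more negative B-score means stronger Kir2.1 block with less thallium influx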
KCNQ1 act = human KCNQ1 channel potentiation or activation. P51787. CHO-K1 KCNQ1, thallium flux FluxOR fluorescence; hits give high values. B-score at 10 µM. 310,000 compounds, 0.35% hits;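 active = fluorescence ratio B-score, a plate-corrected score, at least three library SD, with initial intensity B-score within 5 SD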
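Test system: CHO-K1 cells stably expressing KCNQ1 / Medium: assay buffer / Also added: depolarizing K+/Tl+ stimulus, K2SO4 and Tl2SO4 each 12.5 mM in 5x stock / Incubation: 90 min dye loading and 20 min compound exposure, both at room temperature / Signal: thallium influx via FluxOR fluorescence, kinetic imaging / Evaluation: B score of baseline-normalized fluorescence ratio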
KCNK9 block = human KCNK9 channel inhibition. Q9NPC2. HEK293 KCNK9, FluxOR thallium flux fluorescence; hits give low values. B-score at 10 µM. 310,000 compounds, 1.2% hits;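 active = ratio B-score over 3 SD below the library mean, with starting fluorescence within 5 SD of its mean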;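 note: negative B-score means less thallium flux so channel inhibition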
Target sequence (Q9NPC2 whole entry, looked up): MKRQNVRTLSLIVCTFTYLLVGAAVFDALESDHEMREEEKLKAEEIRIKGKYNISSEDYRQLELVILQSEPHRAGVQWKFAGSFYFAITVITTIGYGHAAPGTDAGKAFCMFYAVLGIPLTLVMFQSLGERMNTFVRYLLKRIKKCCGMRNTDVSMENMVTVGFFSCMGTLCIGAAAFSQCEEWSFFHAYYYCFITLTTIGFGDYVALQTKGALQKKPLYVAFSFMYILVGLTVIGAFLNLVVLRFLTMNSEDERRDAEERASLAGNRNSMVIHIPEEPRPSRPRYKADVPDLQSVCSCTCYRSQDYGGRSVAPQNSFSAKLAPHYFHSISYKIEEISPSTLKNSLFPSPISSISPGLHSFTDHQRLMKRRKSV
KCNK9 block conf = human KCNK9 inhibitor confirmation; inhibition, % at 10 µM; AID 492992; 4,900 compounds, 43% hits; shares compounds with KCNK9 block; HEK293 KCNK9 cells, FluxOR thallium flux fluorescence;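 active = thallium signal inhibited by more than 5 SD of the compound-free buffer control wells, on both duplicate plates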;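 note: 0% = assay buffer control wells without compound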
Kir2-1 spec = selectivity of KCNK9 modulators against mouse Kir2.1. shares compounds with KCNK9 block. Kir2.1 cells, FluxOR thallium flux fluorescence. inhibition, % at 10 µM. 4,900 compounds, 4% hits;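 active = thallium signal drop more than 5 SD beyond the mean of the no-compound control wells, seen in both duplicate plates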;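 note: signal is fluorescence rise after thallium addition divided by baseline fluorescence; plate controls were assay buffer only for no effect and full block by chlorpromazine control for full effect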
HEK293 Tl ctr = second counter-screen for KCNK9 modulators: effect in non-induced cells | inhibition, % at 10 µM | shares compounds with KCNK9 block | 4,900 compounds, 40% hits | AID 492997 | non-induced KCNK9-HEK293, FluxOR thallium flux;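 active = thallium signal drop beyond 5 SD of the untreated control mean, on both duplicate plates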;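 note: plate controls were buffer only IC0 wells for no effect and SID17386958 at its maximal inhibitory level for full effect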
KCNK3 confirm = confirmation of human KCNK3 two-pore domain potassium channel inhibitors; shares compounds with KCNK3 block; CHO-KCNK3 thallium flux, FluxOR fluorescence; 0% buffer, 100% carvedilol maximal block; 2,400 compounds, 99% hits; AID 651638; ratio percent of control, % at 10 µM;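 active = ratio percent of control, averaged over triplicates, above buffer control mean plus 5 SD, cut at about 64% in these data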;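 note: ratio is the fluorescence rise from min to max over baseline after thallium stimulus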
KCNK3 uninduced = KCNK3 inhibitor counter-screen hit in non-induced cells; shares compounds with KCNK3 block; non-induced KCNK3 parental cells, FluxOR thallium flux; hits give low values; thallium flux ratio (lower = more inhibition) at 10 µM; 2,400 compounds, 40% hits; AID 651747;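 active = thallium flux ratio, averaged over three wells, more than 5 SD below the buffer control mean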;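 note: host cells are CHO cells without KCNK3 induction; ratio is peak minus trough fluorescence over baseline then normalized to buffer controls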
An asterisk follows results filed as active; i = inactive; x = no result shown.

SMILES	hERG rescue	KCNK3 block	KCNQ1 inh	Kir21 block	KCNQ1 act	KCNK9 block	KCNK3 confirm	KCNK3 uninduced	others
COc1ccc(OC)c(NC(=O)c2cccc(NC(=O)c3ccccc3)c2)c1	-5	-11*	i	3.9	i	-9*	102*	i	KCNK9 block conf=47%*;Kir2-1 spec=i;HEK293 Tl ctr=i
COc1cccc(CC2(CO)CCCN(Cc3ccc(OC)c(C)c3OC)C2)c1 (centres undefined)	-14	i	i	-0.9	i	i	x	x	KCNK9 block conf=i;Kir2-1 spec=i;HEK293 Tl ctr=i
COc1ccc(C(=O)C2CCCN(C(=O)CCc3ccccn3)C2)c(C)c1 (centres undefined)	-8	i	i	-1.4	i	i	x	x	KCNK9 block conf=i;Kir2-1 spec=i;HEK293 Tl ctr=i
COC(=O)C1CCN(C(=O)COC(=O)c2cccc(NS(=O)(=O)c3ccccc3)c2)CC1	-12	i	i	-0.07	i	i	x	x
CC(Oc1ccc(F)cc1)C(=O)Nc1sc2c(c1C(=O)NCc1cccnc1)CCCC2 (centres undefined)	-10	-8.9*	i	-0.1	i	i	113*	i
CNC(=O)Nc1cccc(-c2cc(-c3c(Cl)cccc3Cl)no2)c1	-9	-17*	i	0.49	i	-15*	122*	0.16*	KCNK9 block conf=54%*;Kir2-1 spec=i;HEK293 Tl ctr=44%*
CC(=O)Nc1cccc(-c2cc(-c3c(Cl)cccc3Cl)no2)c1	-9	-15*	i	-0.08	i	-11*	109*	0.15*	KCNK9 block conf=54%*;Kir2-1 spec=i;HEK293 Tl ctr=39%*
Cc1c(Cl)cccc1NC(=S)N(CCN(C)C)C(C)c1ccco1 (centres undefined)	-7	i	i	1.8	i	i	x	x	KCNK9 block conf=i;Kir2-1 spec=i;HEK293 Tl ctr=i
O=C(CCCc1ccccc1)NCCCc1ccccc1	0	i	i	0.07	i	i	x	x	KCNK9 block conf=i;Kir2-1 spec=i;HEK293 Tl ctr=i
COc1cccc(CN(C)Cc2cc(=O)oc3c(C)c(C)ccc23)c1	-10	-11*	i	1.3	i	i	125*	0.14*
COc1cc(/C=C/C(=O)c2ccc(NS(=O)(=O)c3ccc(C)cc3)cc2)ccc1OC(F)F	-3	i	i	-0.06	i	i	x	x	KCNK9 block conf=i;Kir2-1 spec=i;HEK293 Tl ctr=i
CC(=O)Nc1ccc(Nc2nc(-c3ccccc3)nc3ccccc23)cc1	-11	i	i	-1.1	i	i	x	x
O=C(c1cccs1)N1CCN(C(=O)c2cccs2)C1=S	x	i	x	x	x	x	x	x
Cc1cc(C)cc(-n2c(C)cc(/C=N/NC(=O)CSc3ncccn3)c2C)c1	-12	-11*	i	-2.6	i	-14*	94*	i	KCNK9 block conf=60%*;Kir2-1 spec=i;HEK293 Tl ctr=32%*
CCOC(=O)/C=C1\SCC(=O)N1CC(=O)Nc1cc(S(=O)(=O)N(C)C)ccc1C	x	i	x	x	x	x	x	x
CCOc1cc(/C=N/NC(=O)COc2ccc(Cl)cc2)ccc1OS(=O)(=O)c1ccccc1	-16	i	i	-0.53	i	i	x	x
COc1cccc(C(=O)Nc2cccc(-c3nnc(-c4ccccc4)o3)c2)c1	-16	-10*	i	-1.4	i	-8.4*	103*	0.15*	KCNK9 block conf=46%*;Kir2-1 spec=i;HEK293 Tl ctr=30%*
CCN(CC)S(=O)(=O)c1ccc(N2CCc3ccccc3C2)nc1	-14	i	i	-1.6	i	i	x	x	KCNK9 block conf=i;Kir2-1 spec=i;HEK293 Tl ctr=i
CC(=O)c1cccc(NC(=O)CN2CCc3cc4c(cc3C2C)OCCCO4)c1 (centres undefined)	-10	i	i	0.47	i	i	x	x	KCNK9 block conf=i;Kir2-1 spec=i;HEK293 Tl ctr=i
Cn1cccc1/C=C1\CCC/C(=C\c2cccn2C)C1=O	-36	-12*	14*	-8.6	i	-9.6*	0	i	KCNK9 block conf=78%*;Kir2-1 spec=60%*;HEK293 Tl ctr=i
Cc1nn(S(=O)(=O)c2cccs2)c(C)c1Sc1ccc([N+](=O)[O-])cc1	-13	-12*	i	0.61	i	-11*	120*	0.16*	KCNK9 block conf=54%*;Kir2-1 spec=i;HEK293 Tl ctr=28%*
Cc1cc(C)c2c(N)c(C(=O)Nc3ccc(F)cc3)sc2n1	-6	i	i	-0.15	i	i	x	x
CCOc1ccccc1CN1CCNC(=O)C1CC(=O)NC1CCCCCCC1 (centres undefined)	-5	i	i	-0.9	i	i	x	x
O=C(C1CC1)N(Cc1ccco1)c1nc(-c2ccccc2)cs1	-10	-9.6*	i	-1.3	i	-12*	109*	i	KCNK9 block conf=30%*;Kir2-1 spec=i;HEK293 Tl ctr=49%*
COc1cc2c(cc1OC)C(c1cccc([N+](=O)[O-])c1)N(C(=O)c1ccc(F)cc1)CC2 (centres undefined)	-12	-11*	11*	0.41	i	-17*	96*	0.15*	KCNK9 block conf=74%*;Kir2-1 spec=i;HEK293 Tl ctr=38%*
SMILES	hERG rescue	KCNK3 block	KCNQ1 inh	Kir21 block	KCNQ1 act	KCNK9 block	KCNK3 confirm	KCNK3 uninduced	others
CN(C)S(=O)(=O)c1ccc(C(=O)NCc2ccco2)cc1	-4	-9.2*	i	0.51	i	i	72*	i
CC(Oc1ccc(-c2ccccc2)c(F)c1)c1ccn(S(=O)(=O)c2ccc(F)cc2)n1 (centres undefined)	-14	-12*	i	-0.19	i	-10*	106*	i	KCNK9 block conf=57%*;Kir2-1 spec=i;HEK293 Tl ctr=42%*
CC(C)CCN(C(=S)Nc1cccc(C(F)(F)F)c1)C(C)c1ccccn1 (centres undefined)	-16	-14*	i	-2.1	i	-9.3*	130*	0.13*	KCNK9 block conf=64%*;Kir2-1 spec=i;HEK293 Tl ctr=42%*
O=C(Nc1ccccc1Cl)C(Cl)C(=O)c1ccccc1 (centres undefined)	x	i	x	x	x	x	x	x
COc1ccc(-c2csc3ncnc(N4CCN(Cc5ccccc5)CC4)c23)cc1	-20	i	i	0.67	i	i	x	x
CC(C)(C)c1cc(NC(=O)COC(=O)c2nccnc2N)n(-c2ccccc2)n1	-11	-9.1*	i	1.8	i	-8.6*	94*	i	KCNK9 block conf=52%*;Kir2-1 spec=i;HEK293 Tl ctr=32%*
c1ccc(Oc2cccc(OCCCCSc3ncccn3)c2)cc1	-11	-11*	i	-0.17	i	i	89*	0.15*
COc1cccc(-c2nn(C)c3sc(C(=O)NCc4ccc5c(c4)OCO5)cc23)c1	-18	-11*	i	0.54	i	-13*	99*	i	KCNK9 block conf=58%*;Kir2-1 spec=i;HEK293 Tl ctr=24%*
CC1CCN(CCCN2C(=O)C3C(C(=O)Nc4ccc(Cl)cc4)C4C=CC3(O4)C2C(=O)NC2CCCCC2)CC1 (centres undefined)	-10	i	i	-4.9e-16	i	i	x	x
Cc1cc(Nc2ccc(Cl)cc2)n(-c2cccc(Cl)c2)n1	-14	-9*	i	0.12	i	-8.2*	149*	0.15*	KCNK9 block conf=50%*;Kir2-1 spec=i;HEK293 Tl ctr=32%*
O=C(NCCc1csc(-c2ccccc2)n1)c1ccc(Br)o1	-19	-11*	i	-1.9	i	i	92*	i
CC(C)C1C(c2ccccc2)N(C)C(c2ccccc2)CC1(O)c1ccccc1 (centres undefined)	-9	i	i	0.58	i	i	x	x
